Assay results: ChEMBL document CHEMBL3112482, “Nonclassical antifolates, part 5. Benzodiazepine analogs as a new class of DHFR inhibitors: synthesis, antitumor testing and molecular modeling study” (Eur J Med Chem, 2014)

Legend:
Format in all cases: functional
[1] = test system: HOP-62; test: Growth inhibition of human HOP62 cells at 10 uM after 48 hrs; settings: HOP-62, 48 h, read-out: GI
Procedure, shortened: (§1)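 Single-dose primary screen in the NCI 60 human tumour cell line panel, run at the NCI facility. The panel covers nine subpanels: leukaemia, non-small cell lung, colon, CNS, melanoma, ovarian, renal, prostate and breast. Read-out was percent growth of treated cells, shown as a mean graph and reported as percent growth inhibition.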

[2] = test system: SN12C; test: Growth inhibition of human SN12C cells at 10 uM after 48 hrs; settings: read-out: GI
Procedure, shortened: (§2)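 NCI 60-cell-line disease-oriented human tumor panel, single-dose primary screen at 10 µM. Data given as mean-graph percent growth of treated cells, reported as percent growth inhibition (GI %).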

[3] = test system: SR; test: Growth inhibition of human SR cells at 10 uM after 48 hrs; settings: read-out: GI; procedure, shortened: as §2
[4] = test system: U-251; test: Growth inhibition of human U251 cells at 10 uM after 48 hrs; settings: U-251, 48 h, read-out: GI; procedure, shortened: as §2
[5] = test system: TK-10; test: Growth inhibition of human TK10 cells at 10 uM after 48 hrs; settings: TK-10, 48 h, read-out: GI; procedure, shortened: as §2
[6] = test system: K562; test: Growth inhibition of human K562 cells at 10 uM after 48 hrs; settings: K562, 48 h, read-out: GI; procedure, shortened: as §1
[7] = test system: T47D; test: Growth inhibition of human T47D cells at 10 uM after 48 hrs; settings: read-out: GI; procedure, shortened: as §2
[8] = Cytotoxicity against human non-small cell lung cancer cells at 10 uM after 48 hrs; settings: Cancer cell lines; procedure, shortened: as §1
[9] = Cytotoxicity against human renal cancer cells at 10 uM after 48 hrs; settings: Cancer cell lines
[10] = test system: SF-295; test: Growth inhibition of human SF295 cells at 10 uM after 48 hrs; settings: SF-295, 48 h, read-out: GI; procedure, shortened: as §2
[11] = test system: SK-MEL-5; test: Growth inhibition of human SK-MEL-5 cells at 10 uM after 48 hrs; settings: SK-MEL-5, 48 h, read-out: GI; procedure, shortened: as §2
[12] = Growth inhibition of human EKVX cells at 10 uM after 48 hrs; settings: read-out: GI; procedure, shortened: as §1
[13] = Growth inhibition of human NCI-ADR-RES cells at 10 uM after 48 hrs; settings: read-out: GI; procedure, shortened: as §1
[14] = Growth inhibition of human OVCAR4 cells at 10 uM after 48 hrs; settings: OVCAR-4, 48 h, read-out: GI; procedure, shortened: as §1
[15] = Cytotoxicity against human prostate cancer cells at 10 uM after 48 hrs; settings: Cancer cell lines
[16] = test system: SK-OV-3; test: Growth inhibition of human SKOV3 cells at 10 uM after 48 hrs; settings: SK-OV-3, 48 h, read-out: GI; procedure, shortened: as §2
[17] = test system: NCI-H23; test: Growth inhibition of human NCI-H23 cells at 10 uM after 48 hrs; settings: NCI-H23, 48 h, read-out: GI; procedure, shortened: as §1
[18] = Growth inhibition of human UO31 cells at 10 uM after 48 hrs; settings: UO-31, 48 h, read-out: GI; procedure, shortened: as §2
[19] = test system: SF-268; test: Growth inhibition of human SF268 cells at 10 uM after 48 hrs; settings: SF-268, 48 h, read-out: GI; procedure, shortened: as §2
[20] = test system: PC-3; test: Growth inhibition of human PC3 cells at 10 uM after 48 hrs; settings: PC-3, 48 h, read-out: GI; procedure, shortened: as §1
[21] = test system: SNB-75; test: Growth inhibition of human SNB75 cells at 10 uM after 48 hrs; settings: SNB-75, 48 h, read-out: GI; procedure, shortened: as §2
[22] = Growth inhibition of human OVCAR5 cells at 10 uM after 48 hrs; settings: OVCAR-5, 48 h, read-out: GI; procedure, shortened: as §1
[23] = Cytotoxicity against human colon cancer cells at 10 uM after 48 hrs; settings: Cancer cell lines; procedure, shortened: as §1
[24] = test system: OVCAR-3; test: Growth inhibition of human OVCAR3 cells at 10 uM after 48 hrs; settings: OVCAR-3, 48 h, read-out: GI; procedure, shortened: as §1
[25] = test system: DU-145; test: Growth inhibition of human DU145 cells at 10 uM after 48 hrs; settings: DU-145, 48 h, read-out: GI; procedure, shortened: as §1
[26] = Growth inhibition of human Hs 578T cells at 10 uM after 48 hrs; settings: read-out: GI; procedure, shortened: as §1
[27] = test system: A549; test: Growth inhibition of human A549 cells at 10 uM after 48 hrs; settings: A549, 48 h, read-out: GI; procedure, shortened: as §1
[28] = test system: MDA-MB-231; test: Growth inhibition of human MDA-MB-231 cells at 10 uM after 48 hrs; settings: MDA-MB-231, 48 h, read-out: GI; procedure, shortened: as §1
[29] = test system: ACHN; test: Growth inhibition of human ACHN cells at 10 uM after 48 hrs; settings: read-out: GI; procedure, shortened: as §1
[30] = test system: NCI-H226; test: Growth inhibition of human NCI-H226 cells at 10 uM after 48 hrs; settings: NCI-H226, 48 h, read-out: GI; procedure, shortened: as §1
[31] = test system: SK-MEL-28; test: Growth inhibition of human SK-MEL-28 cells at 10 uM after 48 hrs; settings: SK-MEL-28, 48 h, read-out: GI; procedure, shortened: as §2
[32] = Growth inhibition of human RXF393 cells at 10 uM after 48 hrs; settings: RXF 393, 48 h, read-out: GI; procedure, shortened: as §1
[33] = test system: NCI-H322M; test: Growth inhibition of human NCI-H322M cells at 10 uM after 48 hrs; settings: read-out: GI; procedure, shortened: as §1
[34] = Growth inhibition of human SF539 cells at 10 uM after 48 hrs; settings: SF-539, 48 h, read-out: GI; procedure, shortened: as §2
[35] = test system: Malme-3M; test: Growth inhibition of human MALME-3M cells at 10 uM after 48 hrs; settings: read-out: GI; procedure, shortened: as §1
[36] = Cytotoxicity against human CNS cancer cells at 10 uM after 48 hrs; settings: Cancer cell lines
[37] = test system: M14; test: Growth inhibition of human M14 cells at 10 uM after 48 hrs; settings: M14, 48 h, read-out: GI; procedure, shortened: as §1
[38] = test system: A498; test: Growth inhibition of human A498 cells at 10 uM after 48 hrs; settings: A498, 48 h, read-out: GI; procedure, shortened: as §1
[39] = test system: SNB-19; test: Growth inhibition of human SNB19 cells at 10 uM after 48 hrs; settings: SNB-19, 48 h, read-out: GI; procedure, shortened: as §2
[40] = test system: MCF7; test: Growth inhibition of human MCF7 cells at 10 uM after 48 hrs; settings: MCF7, 48 h, read-out: GI; procedure, shortened: as §1
[41] = test system: HL-60(TB); test: Growth inhibition of human HL-60(TB) cells at 10 uM after 48 hrs; settings: HL-60, 48 h, read-out: GI
Procedure, shortened: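 NCI 60-cell-line human tumour panel covering nine subpanels (leukaemia, non-small cell lung, colon, CNS, melanoma, ovarian, renal, prostate, breast), run at the NCI facility. Primary screen tested a single dose of each compound. Read-out was percent growth of treated cells versus untreated cells, reported from the mean graph as percentage growth inhibition.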

[42] = read-out: LC50 (the source's name)

Nc1nc2c(c(-c3ccc(Cl)cc3)n1)CCC/C2=C\c1ccc(Cl)cc1
inhibition of growth at 10 µM [1]: < 30% | inhibition of growth at 10 µM [2]: < 30% | inhibition of growth at 10 µM [3]: 79.2% | inhibition of growth at 10 µM [4]: 86.1% | inhibition of growth at 10 µM [5]: < 30% | inhibition of growth at 10 µM [6]: 56.5% | inhibition of growth at 10 µM [7]: < 30% | GI50 [8]: 15.2 µM | TGI [8]: 55.7 µM | CC50 [8, 42]: 88.6 µM | CC50 [9]: 78.4 µM | GI50 [9]: 14.7 µM | TGI [9]: 40.6 µM | inhibition of growth at 10 µM [10]: 32.5% | inhibition of growth at 10 µM [11]: < 30% | inhibition of growth at 10 µM [12]: < 30% | inhibition of growth at 10 µM [13]: < 30% | inhibition of growth at 10 µM [14]: < 30% | GI50 [15]: 12.3 µM | LC50 [15]: 95 µM | TGI [15]: 51.2 µM | inhibition of growth at 10 µM [16]: < 30% | inhibition of growth at 10 µM [17]: 38.9% | inhibition of growth at 10 µM [18]: 32.2% | inhibition of growth at 10 µM [19]: < 30% | inhibition of growth at 10 µM [20]: < 30% | inhibition of growth at 10 µM [21]: < 30% | inhibition of growth at 10 µM [22]: < 30% | GI50 [23]: 4 µM | TGI [23]: 12.5 µM | CC50 [23, 42]: 51.3 µM | inhibition of growth at 10 µM [24]: 60.9% | inhibition of growth at 10 µM [25]: < 30% | inhibition of growth at 10 µM [26]: < 30% | inhibition of growth at 10 µM [27]: 33.3% | inhibition of growth at 10 µM [28]: < 30% | inhibition of growth at 10 µM [29]: < 30% | inhibition of growth at 10 µM [30]: < 30% | inhibition of growth at 10 µM [31]: < 30% | inhibition of growth at 10 µM [32]: 65.5% | inhibition of growth at 10 µM [33]: < 30% | inhibition of growth at 10 µM [34]: < 30% | inhibition of growth at 10 µM [35]: < 30% | GI50 [36]: 13.7 µM | TGI [36]: 53.1 µM | CC50 [36, 42]: 91.9 µM | inhibition of growth at 10 µM [37]: 89% | inhibition of growth at 10 µM [38]: 45.3% | inhibition of growth at 10 µM [39]: < 30% | inhibition of growth at 10 µM [40]: 66.9% | inhibition of growth at 10 µM [41]: 35.2%
